Results: ChEMBL document CHEMBL1629621, “Evaluation of strategies for improving proteolytic resistance of antimicrobial peptides by using variants of EFK17, an internal segment of LL-37” (Antimicrob Agents Chemother, 2009)
Values after ≈ are worked out from the molar mass of the structure shown. Active and inactive are the calls of the source. No cut-off for these calls is given here. Where a SMILES comes first, the peptide text is derived from it.

What was measured:
[1] = Toxicity in human erythrocytes at 6 to 60 uM by hemolysis assay; assay type: cell-based; conditions: erythrocyte
How it was run: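 EDTA-treated human erythrocytes were washed and used as a 5% suspension in PBS, pH 7.4. Cells were rotated end-over-end with peptide for 1 h at 37°C, then centrifuged. Hemoglobin was read at 540 nm relative to 2% Triton X-100, with spontaneous leakage as background. Triplicate.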

Staphylococcus aureus [2] = test: Antimicrobial activity against Staphylococcus aureus FDA 486 after 21 hrs by broth microdilution method; assay type: functional; conditions: FDA 486, 21 h
How it was run: (§1)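 Microtiter broth dilution at 37°C for 21 h in DEAE-refined LB medium prepared in 10 mM Tris, pH 7.4. Bacteria were grown overnight in 3% trypticase soy broth, rinsed in Tris and used at about 10^6 CFU/ml. Final peptide was 0.6–80 µM in twofold steps. Growth was read visually as pellet and at OD540. MIC is >95% inhibition with no visible pellet. Two separate experiments.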

Staphylococcus aureus [3] = test: Antimicrobial activity against Staphylococcus aureus 2844 after 21 hrs by broth microdilution method; assay type: functional; conditions: Staphylococcus aureus, 2844, 21 h; how it was run: as §1
Staphylococcus aureus [4] = test: Antimicrobial activity against Staphylococcus aureus 29213 after 21 hrs by broth microdilution method; assay type: functional; conditions: Staphylococcus aureus, 29213, 21 h; how it was run: as §1
Pseudomonas aeruginosa [5] = test: Antimicrobial activity against Pseudomonas aeruginosa ATCC 27853 after 21 hrs by broth microdilution method; assay type: functional; conditions: ATCC 27853, 21 h; how it was run: as §1
Pseudomonas aeruginosa [6] = test: Antimicrobial activity against Pseudomonas aeruginosa 15159 after 21 hrs by broth microdilution method; assay type: functional; conditions: Pseudomonas aeruginosa, 15159, 21 h; how it was run: as §1
HaCaT [7] = test: Cytotoxicity against human HaCaT assessed as LDH release at 6 to 60 uM; assay type: cell-based
How it was run: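 HaCaT keratinocytes were seeded at 3,000 cells/well and grown to confluence in serum-free keratinocyte medium with BPE-rEGF. They were exposed overnight to 6 or 60 µM peptide in that medium. LDH release was measured against a 1% Triton X-100 control, with spontaneous release as background. Triplicate.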

HaCaT [8] = test: Cytotoxicity against human HaCaT assessed at 6 to 60 uM by MTT assay; assay type: cell-based
How it was run: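 HaCaT keratinocytes were seeded at 3,000 cells/well, grown to confluence in SFM-BPE-rEGF, and given 6 or 60 µM peptide overnight. MTT was then added for 1 h at 37°C and formazan dissolved in DMSO. Absorbance was read at 550 nm relative to untreated cells, with the 1% Triton X-100 signal as background. Triplicate.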

Lipid bilayer [9] = test: Binding affinity to DOPC-cholesterol liposome at 10 to 1000 uM after 45 mins by ellipsometry
How it was run: (§2)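 Ellipsometry on DOPC-cholesterol bilayers deposited from DDM micelles onto silica. Peptide was added cumulatively in 10 mM Tris, pH 7.4, with 5 mM glucose at 37°C; […] adds 150 mM NaCl. Each step was followed 45 min to saturation. Adsorbed amount was calculated from refractive index and thickness, with dn/dc 0.154 cm3/g. Duplicates.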

Lipid bilayer [10] = test: Binding affinity to DOPC-cholesterol liposome at 10 to 1000 uM after 45 mins by ellipsometry in presence of NaCl; how it was run: as §2
[11] = Stability of the compound at 136 uM after 4 hrs in presence of human neutrophil elastase; assay type: ADME
How it was run: (§3)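 Peptide at 136 µM was incubated with protease (peptide:enzyme 300:1) for 4 h at 37°C in 10 mM Tris, pH 7.4. The reaction was stopped by boiling in Laemmli buffer, then run on Tris-Tricine 16.5% SDS-PAGE and Coomassie stained. Band densitometry gave the undegraded fraction, normalized to peptide incubated without enzyme. Two separate experiments.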

[12] = Stability of the compound at 136 uM after 4 hrs in presence of Pseudomonas aeruginosa elastase; assay type: ADME; how it was run: as §3
[13] = Stability of the compound at 136 uM after 4 hrs in presence of aureolysin; assay type: ADME; how it was run: as §3
[14] = Stability of the compound at 136 uM after 4 hrs in presence of […] V8 protease; assay type: ADME; how it was run: as §3
Lipid bilayer [15] = test: Induction of DOPC-cholesterol liposome leakage in cell-free system at 0.1 to 1 uM after 45 mins; assay type: functional
How it was run: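 Carboxyfluorescein-loaded (100 mM, self-quenching) DOPC-cholesterol 3:2 unilamellar liposomes, about 110 nm, at 10 µM lipid in Tris buffer at 37°C with stirring. Peptide was added at a single concentration per experiment, between 0.01 and 1 µM. After a 10 min baseline, fluorescence increase was followed for 45 min and the limiting leakage level taken.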

[16] = Toxicity in human erythrocytes at 60 uM by hemolysis assay in presence of serum; assay type: cell-based; conditions: erythrocyte

Structure (SMILES) | Activity [1] | MIC (Staphylococcus aureus [2]) [µM] | MIC (Staphylococcus aureus [3]) [µM] | MIC (Staphylococcus aureus [4]) [µM] | MIC (Pseudomonas aeruginosa [5]) [µM] | MIC (Pseudomonas aeruginosa [6]) [µM] | Activity (HaCaT [7]) | Activity (HaCaT [8]) | Activity (Lipid bilayer [9]) | Activity (Lipid bilayer [10]) | Stability [11] | Stability [12] | Stability [13] | Stability [14] | Activity (Lipid bilayer [15]) | Activity [16]
CC[C@H](C)[C@H](NC(=O)[C@H](CCCNC(=N)N)NC(=O)[C@H](CCC(N)=O)NC(=O)[C@@H](NC(=O)[C@@H](NC(=O)[C@H](CCCNC(=N)N)NC(=O)[C@H](CCCCN)NC(=O)[C@H](Cc1ccccc1)NC(=O)[C@H](CCC(=O)O)NC(C)=O)[C@@H](C)CC)C(C)C)C(=O)N[C@@H](CCCCN)C(=O)N[C@@H](CC(=O)O)C(=O)N[C@@H](Cc1ccccc1)C(=O)N[C@@H](CC(C)C)C(=O)N[C@@H](CCCNC(=N)N)C(=O)N[C@@H](CC(N)=O)C(=O)N[C@@H](CC(C)C)C(=O)N[C@H](C(N)=O)C(C)C | Toxic | 5 (≈ 11.1 µg/mL) | 5 (≈ 11.1 µg/mL) | 10 (≈ 22.2 µg/mL) | 10 (≈ 22.2 µg/mL) | 10 (≈ 22.2 µg/mL) | Toxic | Toxic | Active | inactive | Unstable | Unstable | Unstable | Unstable | – | –
CC(C)C[C@H](NC(=O)[C@H](Cc1c[nH]c2ccccc12)NC(=O)[C@H](CC(=O)O)NC(=O)[C@H](CCCCN)NC(=O)[C@H](Cc1c[nH]c2ccccc12)NC(=O)[C@H](CCCNC(=N)N)NC(=O)[C@H](CCC(N)=O)NC(=O)[C@@H](NC(=O)[C@H](Cc1c[nH]c2ccccc12)NC(=O)[C@H](CCCNC(=N)N)NC(=O)[C@H](CCCCN)NC(=O)[C@H](Cc1c[nH]c2ccccc12)NC(=O)[C@@H](N)CCC(=O)O)C(C)C)C(=O)N[C@@H](CCCNC(=N)N)C(=O)N[C@@H](CC(N)=O)C(=O)N[C@@H](CC(C)C)C(=O)N[C@H](C(=O)O)C(C)C (H-EWKRWVQRWKDWLRNLV-OH) | Toxic | 5 (≈ 12 µg/mL) | 5 (≈ 12 µg/mL) | 10 (≈ 24 µg/mL) | 10 (≈ 24 µg/mL) | 20 (≈ 48 µg/mL) | Toxic | Toxic | Active | inactive | Stable | Unstable | Stable | Stable | Active | –
CC[C@H](C)[C@H](NC(=O)[C@H](CCCNC(=N)N)NC(=O)[C@H](CCC(N)=O)NC(=O)[C@@H](NC(=O)[C@@H](NC(=O)[C@H](CCCNC(=N)N)NC(=O)[C@H](CCCCN)NC(=O)[C@H](Cc1ccccc1)NC(=O)[C@@H](N)CCC(=O)O)[C@@H](C)CC)C(C)C)C(=O)N[C@@H](CCCCN)C(=O)N[C@@H](CC(=O)O)C(=O)N[C@@H](Cc1ccccc1)C(=O)N[C@@H](CC(C)C)C(=O)N[C@@H](CCCNC(=N)N)C(=O)N[C@@H](CC(N)=O)C(=O)N[C@@H](CC(C)C)C(=O)N[C@H](C(=O)O)C(C)C | – | 40 (≈ 87 µg/mL) | 20 (≈ 43.5 µg/mL) | 80 (≈ 174 µg/mL) | 80 (≈ 174 µg/mL) | 80 (≈ 174 µg/mL) | – | – | Active | inactive | Unstable | Unstable | Unstable | Stable | Active | Non-toxic
